Measured values taken from ChEMBL document CHEMBL4393705, “New chalcone-sulfonamide hybrids exhibiting anticancer and antituberculosis activity” (Eur J Med Chem, 2019).

Columns and labels:
MDA-MB-231 = experiment: Anticancer activity against human MDA-MB-231 cells assessed as cell growth inhibition measured after 48 hrs by SRB assay; assay type: functional; conditions: MDA-MB-231, 48 h
Method in brief: (§1)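 NCI-60 five-dose screen at 100, 10, 1.0, 0.1 and 0.01 µM final. Cells in RPMI-1640 with 5% FBS and 2 mM glutamine were seeded 24 h ahead at 37°C, 5% CO2. Compound exposure was 48 h, followed by TCA fixation and SRB staining, read at 515 nm. GI50 is the concentration giving 50% lower net protein increase than control, using time-zero plates.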

PC-3 = experiment: Anticancer activity against human PC3 cells assessed as cell growth inhibition measured after 48 hrs by SRB assay; assay type: functional; conditions: PC-3, 48 h; method in brief: as §1
A549 = experiment: Anticancer activity against human A549 cells assessed as cell growth inhibition measured after 48 hrs by SRB assay; assay type: functional; conditions: A549, 48 h; method in brief: as §1
SK-MEL-5 = experiment: Anticancer activity against human SK-MEL-5 cells assessed as cell growth inhibition measured after 48 hrs by SRB assay; assay type: functional; conditions: SK-MEL-5, 48 h
Method in brief: (§2)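 NCI 60-cell screen, five-dose mode at 100, 10, 1.0, 0.1 and 0.01 µM. Cells grown in RPMI-1640 with 5% FBS and 2 mM L-glutamine, seeded and held 24 h at 37°C, 5% CO2, then exposed for 48 h. Fixed with cold TCA (10% final), stained with 0.4% SRB and read at 515 nm. Time-zero plates were used. GI50 is the concentration giving 50% lower net protein increase than control.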

SNB-19 = experiment: Anticancer activity against human SNB19 cells assessed as cell growth inhibition measured after 48 hrs by SRB assay; assay type: functional; conditions: SNB-19, 48 h; method in brief: as §2
CAKI-1 = experiment: Anticancer activity against human Caki1 cells assessed as cell growth inhibition measured after 48 hrs by SRB assay; assay type: functional; conditions: CAKI-1, 48 h; method in brief: as §1
NCI-H322M = experiment: Anticancer activity against human NCI-H322M cells assessed as cell growth inhibition measured after 48 hrs by SRB assay; assay type: functional; method in brief: as §1
RPMI-8226 = experiment: Anticancer activity against human RPMI8226 cells assessed as cell growth inhibition measured after 48 hrs by SRB assay; assay type: functional; conditions: RPMI-8226, 48 h; method in brief: as §1
HOP-62 = experiment: Anticancer activity against human HOP62 cells assessed as cell growth inhibition measured after 48 hrs by SRB assay; assay type: functional; conditions: HOP-62, 48 h; method in brief: as §1
BT-549 = experiment: Anticancer activity against human BT549 cells assessed as cell growth inhibition measured after 48 hrs by SRB assay; assay type: functional; conditions: BT-549, 48 h; method in brief: as §1
Staphylococcus aureus = experiment: Antibacterial activity against Staphylococcus aureus measured every 120 mins for 36 hrs by LB broth two-fold serial dilution method; assay type: functional
Method in brief: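 Panel of 12 laboratory and clinical S. aureus strains with varied drug-susceptibility patterns. Compounds were two-fold serially diluted in LB broth from a maximum of 32 mg/L. Growth was followed by OD600 every 120 min for 36 h. Vancomycin was the positive control, and runs were in duplicate.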

T47D = experiment: Anticancer activity against human T47D cells assessed as cell growth inhibition measured after 48 hrs by SRB assay; assay type: functional; method in brief: as §2
HCT-116 = experiment: Anticancer activity against human HCT116 cells assessed as cell growth inhibition measured after 48 hrs by SRB assay; assay type: functional; conditions: HCT-116, 48 h; method in brief: as §1
LOX IMVI = experiment: Anticancer activity against human LOXIMVI cells assessed as cell growth inhibition measured after 48 hrs by SRB assay; assay type: functional; method in brief: as §1
SK-MEL-2 = experiment: Anticancer activity against human SK-MEL-2 cells assessed as cell growth inhibition measured after 48 hrs by SRB assay; assay type: functional; conditions: SK-MEL-2, 48 h; method in brief: as §2
[1] = Selectivity index, ratio of LC50 for mouse 3T3 cells to MIC for Mycobacterium tuberculosis H37Rv ATCC27294; assay type: toxicity; conditions: read-out: Selectivity Index
M14 = experiment: Anticancer activity against human M14 cells assessed as cell growth inhibition measured after 48 hrs by SRB assay; assay type: functional; conditions: M14, 48 h; method in brief: as §1
NIH3T3 = experiment: Cytotoxicity against mouse 3T3 cells assessed as cell viability measured after 48 hrs by MTT assay; assay type: cell-based; conditions: nih3t3, 48 h
Method in brief: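 3T3 fibroblasts in DMEM with 10% FBS and penicillin-streptomycin, seeded at 10^4 cells/well 24 h prior. Exposed 48 h to two-fold serial dilutions from a 100 mg/mL DMSO stock. MTT (5 mg/mL in PBS) added for 1.5 h, formazan dissolved in DMSO, read at 530 nm. Duplicate runs on different days. Value interpolated between DMSO (100%) and cycloheximide (0%) controls.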

SW-620 = experiment: Anticancer activity against human SW620 cells assessed as cell growth inhibition measured after 48 hrs by SRB assay; assay type: functional; conditions: SW-620, 48 h; method in brief: as §2
HOP-92 = experiment: Anticancer activity against human HOP92 cells assessed as cell growth inhibition measured after 48 hrs by SRB assay; assay type: functional; conditions: HOP-92, 48 h; method in brief: as §1
IGROV-1 = experiment: Anticancer activity against human IGROV1 cells assessed as cell growth inhibition measured after 48 hrs by SRB assay; assay type: functional; conditions: IGROV-1, 48 h; method in brief: as §1
Hs-578T = experiment: Anticancer activity against human Hs578T cells assessed as cell growth inhibition measured after 48 hrs by SRB assay; assay type: functional; method in brief: as §1
HCT-15 = experiment: Anticancer activity against human HCT15 cells assessed as cell growth inhibition measured after 48 hrs by SRB assay; assay type: functional; conditions: HCT-15, 48 h; method in brief: as §1
NCI-H460 = experiment: Anticancer activity against human NCI-H460 cells assessed as cell growth inhibition measured after 48 hrs by SRB assay; assay type: functional; conditions: NCI-H460, 48 h; method in brief: as §1
RXF 393 = experiment: Anticancer activity against human RXF393 cells assessed as cell growth inhibition measured after 48 hrs by SRB assay; assay type: functional; conditions: RXF 393, 48 h; method in brief: as §1
CCRF-CEM = experiment: Anticancer activity against human CCRF-CEM cells assessed as cell growth inhibition measured after 48 hrs by SRB assay; assay type: functional; method in brief: as §1
OVCAR-3 = experiment: Anticancer activity against human OVCAR3 cells assessed as cell growth inhibition measured after 48 hrs by SRB assay; assay type: functional; conditions: OVCAR-3, 48 h; method in brief: as §1
HT-29 = experiment: Anticancer activity against human HT-29 cells assessed as cell growth inhibition measured after 48 hrs by SRB assay; assay type: functional; conditions: HT-29, 48 h; method in brief: as §1
[2] = read-out: LC50 (the source's name)

COc1ccc(C(=O)/C=C/c2ccc(Cl)cc2)cc1S(=O)(=O)Nc1c(N)nc(SC)[nH]c1=O gave a GI50 (MDA-MB-231) of 3.42 µM, an LC50 (MDA-MB-231) of 40.3 µM and a GI50 (PC-3) of 2.53 µM. The LC50 (PC-3) was 32.8 µM, the GI50 (A549) was 2.57 µM and the LC50 (concentration killing 50% of cells) (A549) was 30 µM. It also gave a GI50 (SK-MEL-5) of 2.72 µM, a CC50 (SK-MEL-5; [2]) of 32 µM and a GI50 (SNB-19) of 2.52 µM. It also gave an LC50 (SNB-19) of 32.2 µM, a GI50 (CAKI-1) of 3.83 µM and an LC50 (CAKI-1) of 79.5 µM. For the same molecule, the GI50 (NCI-H322M) was 2.38 µM, the LC50 (NCI-H322M) was 28 µM and the GI50 (RPMI-8226) was 2.17 µM. For the same molecule, the CC50 (RPMI-8226; [2]) was over 100 µM, the GI50 (HOP-62) was 1.81 µM and the LC50 (HOP-62) was 8.7 µM. For the same molecule, the GI50 (BT-549) was 1.63 µM, the LC50 (BT-549) was 6.17 µM and the MIC (Staphylococcus aureus) was over 57 µM. The GI50 (T47D) was 2.45 µM, the LC50 (T47D) was 38.8 µM and the GI50 (HCT-116) was 1.56 µM. For the same molecule, the LC50 (concentration killing 50% of cells present at start) (HCT-116) was 5.55 µM, the GI50 (LOX IMVI) was 1.63 µM and the LC50 (concentration giving 50% net cell kill) (LOX IMVI) was 6.34 µM. It also gave a GI50 (SK-MEL-2) of 12.8 µM, a CC50 (SK-MEL-2; [2]) of 61.1 µM and a selectivity ratio [1] of 0.65. The GI50 (M14) was 2 µM, the CC50 (M14; [2]) was 15.7 µM and the LC50 (NIH3T3) was 13 µM. It also gave a GI50 (SW-620) of 1.58 µM, a CC50 (SW-620; [2]) of 28.3 µM and a GI50 (HOP-92) of 2.59 µM. For the same molecule, the LC50 (HOP-92) was 32.6 µM, the GI50 (IGROV-1) was 3.25 µM and the LC50 (concentration giving 50% net cell kill) (IGROV-1) was 80.2 µM. The GI50 (Hs-578T) was 3.56 µM, the LC50 (Hs-578T) was over 100 µM and the GI50 (HCT-15) was 3.24 µM. It also gave an LC50 (concentration killing 50% of cells) (HCT-15) of 83.9 µM, a GI50 (NCI-H460) of 2.49 µM and an LC50 (concentration causing 50% net cell kill) (NCI-H460) of 29.1 µM. For the same molecule, the GI50 (RXF 393) was 1.6 µM, the LC50 (concentration causing 50% net cell kill) (RXF 393) was 6.67 µM and the GI50 (CCRF-CEM) was 2.66 µM. It also gave an LC50 (CCRF-CEM) of over 100 µM, a GI50 (OVCAR-3) of 1.94 µM and an LC50 (OVCAR-3) of 8 µM. It also gave a GI50 (HT-29) of 2.93 µM and an LC50 (concentration giving 50% net cell kill) (HT-29) of 45.3 µM.
